Data on 11 compounds can be found in ChEMBL document CHEMBL4261587 (Eur J Med Chem, 2018).

Data set [1] in a line: Half life in Sprague-Dawley rat liver microsomes at 0.5 uM by LC-MS/MS analysis. It is filed as ADME, microsome.
Data set [2] has as its target Dual specificity tyrosine-phosphorylation-regulated kinase 1B (Homo sapiens, UniProt Q9Y463). The data set can be described thus: Inhibition of recombinant full length human Dyrk1B expressed in Baculovirus expression system using KKISGRLSPIMTEQ as substrate in presence of ATP.
In data set [3] the test system is HeLa. The data set can be described thus: Cytotoxicity against human HeLa cells after 5 days by MTT assay. The note with it: 120 h. It is filed as functional, cell-based. On the technique in general: Tetrazolium assays rely on reduction of a dye to a coloured formazan, in cell work by metabolically active cells.
The target of data set [4] is Dual specificity protein kinase CLK2 (Homo sapiens) (UniProt P49760). The data set can be described thus: Inhibition of recombinant human Clk2 expressed in Baculovirus expression system at 2 uM by Z'-LYTE assay.
Data set [5] has as its target SRSF protein kinase 1 (Homo sapiens) (UniProt Q96SB4). The data set can be described thus: Inhibition of recombinant human SRPK1 expressed in Baculovirus expression system at 2 uM by Z'-LYTE assay.
The target of data set [6] is T1, Dual specificity tyrosine-phosphorylation-regulated kinase 1A (Homo sapiens, UniProt Q13627). Briefly: Inhibition of Dyrk1A in human HeLa cells transfected with GFP-SF3b1-NT assessed as decrease in SF3B1 phosphorylation at Thr434 after 18 hrs by Western blot analysis. It is filed as cell-based. Summed up:
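HeLa cells were transiently transfected with a GFP-SF3b1 expression vector, then treated with compound. Read-out was phosphorylation of SF3b1 at Thr434, which serves as a marker of endogenous Dyrk1A activity in the cell.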
In general terms: A western blot detects proteins with antibodies after separation by electrophoresis.

For data set [7], the target named is T2, Dual specificity tyrosine-phosphorylation-regulated kinase 2 (Homo sapiens, UniProt Q92630).
T2 sequence (Q92630 whole entry): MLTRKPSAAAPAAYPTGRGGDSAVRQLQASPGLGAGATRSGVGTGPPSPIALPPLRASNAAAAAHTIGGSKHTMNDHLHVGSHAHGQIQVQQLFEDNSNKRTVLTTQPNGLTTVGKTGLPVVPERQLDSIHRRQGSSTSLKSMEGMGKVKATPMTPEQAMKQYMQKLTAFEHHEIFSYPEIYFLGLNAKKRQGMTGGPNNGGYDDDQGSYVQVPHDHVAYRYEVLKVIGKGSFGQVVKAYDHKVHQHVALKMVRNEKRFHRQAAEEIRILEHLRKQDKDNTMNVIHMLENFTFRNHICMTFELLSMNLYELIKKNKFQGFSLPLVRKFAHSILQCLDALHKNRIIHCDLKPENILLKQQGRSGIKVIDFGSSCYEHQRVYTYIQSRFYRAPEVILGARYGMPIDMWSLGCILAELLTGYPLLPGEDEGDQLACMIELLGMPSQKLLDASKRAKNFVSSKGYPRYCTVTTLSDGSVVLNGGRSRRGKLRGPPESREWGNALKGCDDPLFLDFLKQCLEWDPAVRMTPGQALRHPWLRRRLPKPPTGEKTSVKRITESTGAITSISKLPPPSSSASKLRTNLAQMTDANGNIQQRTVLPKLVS
Briefly: Inhibition of recombinant human Dyrk2 (unknown origin) at 2 uM by Lantha-screen assay.

The target in data set [8] is T1, Dual specificity tyrosine-phosphorylation-regulated kinase 1A. Briefly: Inhibition of recombinant human Dyrk1A expressed in Baculovirus expression system by Z'-LYTE assay.
Data set [9] addresses Homeodomain-interacting protein kinase 1 (Homo sapiens) (UniProt Q86Z02). The data set can be described thus: Inhibition of recombinant human HIPK1 expressed in Baculovirus expression system at 2 uM by Z'-LYTE assay.
A short description of data set [10]: Half life in human liver S9 fraction at 0.3 uM incubated up to 120 mins at 37 degC in presence of NADP+/UDPGA by LC-MS/MS analysis. Type of data set: ADME, subcellular. The gist of the method: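 Phase I and phase II metabolic stability was tested in S9 fraction from human liver homogenate. Samples were taken at several time points, and the remaining parent compound was quantified by LC-MS/MS to give a metabolic half-life.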

In data set [11] the target is Casein kinase I isoform delta (Homo sapiens) (UniProt P48730). Briefly: Inhibition of recombinant human CK1delta expressed in Baculovirus expression system at 2 uM by Z'-LYTE assay.
For data set [12], the system named is HeLa. The data set can be described thus: Cytotoxicity against human HeLa cells assessed as cell viability at 1 uM by XTT assay. The settings on record: read-out: Activity. Type of data set: functional.
Data set [13] has as its system HeLa. The data set can be described thus: Cytotoxicity against human HeLa cells assessed as cell viability at 3 uM by XTT assay. It is filed as functional. The note with it: read-out: Activity.
The target in data set [14] is Dual specificity protein kinase CLK1 (Homo sapiens, UniProt P49759). Briefly: Inhibition of recombinant human Clk1 expressed in Escherichia coli at 2 uM by Z'-LYTE assay.
Data set [15] deals with Serine/threonine-protein kinase pim-1 (Homo sapiens) (UniProt P11309). Briefly: Inhibition of recombinant human PIM1 expressed in Baculovirus expression system at 2 uM by Z'-LYTE assay.
The target of data set [16] is T1, Dual specificity tyrosine-phosphorylation-regulated kinase 1A. Briefly: Inhibition of recombinant full length human Dyrk1A expressed in Baculovirus expression system using KKISGRLSPIMTEQ as substrate in presence of ATP.
The test system of data set [17] is HeLa. The data set can be described thus: Cytotoxicity against human HeLa cells assessed as cell viability at 10 uM by XTT assay. Type of data set: functional. The note with it: read-out: Activity.
The target in data set [18] is T3, Serine/threonine-protein kinase haspin (Homo sapiens) (UniProt Q8TF76).
T3 sequence (whole entry): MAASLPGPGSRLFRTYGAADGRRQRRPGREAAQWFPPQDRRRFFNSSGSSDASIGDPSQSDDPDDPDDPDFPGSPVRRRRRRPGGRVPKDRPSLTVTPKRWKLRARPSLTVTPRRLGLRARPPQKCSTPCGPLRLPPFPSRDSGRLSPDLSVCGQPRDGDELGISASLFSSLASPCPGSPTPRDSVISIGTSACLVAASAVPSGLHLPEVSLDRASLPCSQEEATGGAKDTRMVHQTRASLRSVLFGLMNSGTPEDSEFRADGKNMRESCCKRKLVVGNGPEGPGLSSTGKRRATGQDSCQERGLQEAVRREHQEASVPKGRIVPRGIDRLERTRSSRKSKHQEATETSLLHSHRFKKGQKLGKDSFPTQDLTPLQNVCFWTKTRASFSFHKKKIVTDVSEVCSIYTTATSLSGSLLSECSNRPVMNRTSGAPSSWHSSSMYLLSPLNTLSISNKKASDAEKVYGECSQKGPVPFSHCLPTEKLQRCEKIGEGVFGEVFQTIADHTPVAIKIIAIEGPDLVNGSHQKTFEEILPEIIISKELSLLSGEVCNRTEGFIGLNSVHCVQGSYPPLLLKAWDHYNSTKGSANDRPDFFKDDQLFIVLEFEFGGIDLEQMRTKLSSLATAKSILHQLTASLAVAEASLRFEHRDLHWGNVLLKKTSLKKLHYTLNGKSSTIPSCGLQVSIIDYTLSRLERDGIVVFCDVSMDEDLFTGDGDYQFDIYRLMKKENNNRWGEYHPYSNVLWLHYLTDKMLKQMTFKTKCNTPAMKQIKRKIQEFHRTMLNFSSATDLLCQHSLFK
The data set can be described thus: Inhibition of recombinant human Haspin expressed in Baculovirus expression system at 2 uM by Adapta assay.

The target in data set [19] is BDNF/NT-3 growth factors receptor (Homo sapiens) (UniProt Q16620). Briefly: Inhibition of recombinant human TRKB expressed in Baculovirus expression system at 2 uM by Z'-LYTE assay.
In data set [20] the target is T1, Dual specificity tyrosine-phosphorylation-regulated kinase 1A. Briefly: Inhibition of recombinant human Dyrk1A expressed in Baculovirus expression system at 2 uM by Z'-LYTE assay.
In data set [21] the target is T4, Serine/threonine-protein kinase haspin (Homo sapiens, UniProt Q8TF76).
T4 sequence (Q8TF76 whole entry): T3 sequence (whole entry)
The data set can be described thus: Inhibition of recombinant human Haspin expressed in Baculovirus expression system by Adapta assay.

Data set [22] addresses Myosin light chain kinase 2, skeletal/cardiac muscle (Homo sapiens) (UniProt Q9H1R3). The data set can be described thus: Inhibition of recombinant human MLCK2 expressed in Baculovirus expression system at 2 uM by Lantha-screen assay.
Data set [23] addresses Cyclin-dependent kinase 5/CDK5 activator 1 (Homo sapiens) (UniProt Q00535+Q15078). Briefly: Inhibition of recombinant human CDK5/p25 expressed in baculovirus expression system at 2 uM by Z'-LYTE assay.
The target in data set [24] is T5, Serine/threonine-protein kinase 17A (Homo sapiens) (UniProt Q9UEE5).
T5 sequence (whole entry): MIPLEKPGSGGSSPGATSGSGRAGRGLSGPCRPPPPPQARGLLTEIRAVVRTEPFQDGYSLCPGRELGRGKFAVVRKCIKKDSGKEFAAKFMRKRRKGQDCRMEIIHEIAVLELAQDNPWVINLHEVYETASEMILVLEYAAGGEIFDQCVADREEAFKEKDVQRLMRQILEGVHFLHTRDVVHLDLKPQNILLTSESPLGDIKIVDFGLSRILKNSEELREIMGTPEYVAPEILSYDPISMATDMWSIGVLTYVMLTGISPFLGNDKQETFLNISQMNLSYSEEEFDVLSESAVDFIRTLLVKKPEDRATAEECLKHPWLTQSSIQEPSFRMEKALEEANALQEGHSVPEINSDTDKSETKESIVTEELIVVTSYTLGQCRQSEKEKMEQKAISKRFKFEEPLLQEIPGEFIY
Briefly: Inhibition of recombinant human STK17A expressed in Baculovirus expression system at 2 uM by Lantha-Screen assay.

The test system of data set [25] is HeLa. Briefly: Cytotoxicity against human HeLa cells after 72 hrs by CellTiter-Blue assay. It is filed as functional, cell-based.

Sequence of Dual specificity tyrosine-phosphorylation-regulated kinase 1B (Q9Y463 whole entry): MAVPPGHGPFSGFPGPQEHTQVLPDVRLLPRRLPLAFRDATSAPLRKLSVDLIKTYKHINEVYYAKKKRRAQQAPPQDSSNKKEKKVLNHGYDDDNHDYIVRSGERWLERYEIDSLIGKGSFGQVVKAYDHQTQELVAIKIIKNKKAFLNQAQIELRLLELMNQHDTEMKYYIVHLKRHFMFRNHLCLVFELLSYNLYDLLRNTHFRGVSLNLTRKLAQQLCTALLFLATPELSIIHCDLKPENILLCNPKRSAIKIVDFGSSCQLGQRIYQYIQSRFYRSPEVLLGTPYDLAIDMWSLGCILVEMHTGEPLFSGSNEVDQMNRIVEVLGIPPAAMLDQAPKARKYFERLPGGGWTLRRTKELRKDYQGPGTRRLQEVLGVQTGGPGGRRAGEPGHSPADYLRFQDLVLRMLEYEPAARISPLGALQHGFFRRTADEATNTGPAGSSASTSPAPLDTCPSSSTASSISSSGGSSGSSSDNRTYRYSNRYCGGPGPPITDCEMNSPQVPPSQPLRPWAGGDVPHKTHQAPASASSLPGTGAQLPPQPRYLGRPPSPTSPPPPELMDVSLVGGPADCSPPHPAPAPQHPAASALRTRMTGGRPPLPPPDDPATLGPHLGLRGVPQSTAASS
Sequence of Dual specificity protein kinase CLK1 (P49759 whole entry): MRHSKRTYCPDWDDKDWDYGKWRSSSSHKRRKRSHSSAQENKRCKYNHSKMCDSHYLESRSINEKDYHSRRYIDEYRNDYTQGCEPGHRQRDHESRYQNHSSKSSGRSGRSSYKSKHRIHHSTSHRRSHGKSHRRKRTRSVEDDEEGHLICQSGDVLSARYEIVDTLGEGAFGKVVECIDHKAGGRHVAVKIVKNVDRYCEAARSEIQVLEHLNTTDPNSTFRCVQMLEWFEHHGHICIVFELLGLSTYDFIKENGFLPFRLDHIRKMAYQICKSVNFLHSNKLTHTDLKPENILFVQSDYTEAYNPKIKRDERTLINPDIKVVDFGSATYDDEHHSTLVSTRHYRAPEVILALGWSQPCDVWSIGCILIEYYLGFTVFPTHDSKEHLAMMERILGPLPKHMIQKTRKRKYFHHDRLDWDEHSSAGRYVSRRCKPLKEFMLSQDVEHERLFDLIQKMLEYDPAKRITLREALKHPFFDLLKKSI
Sequence of BDNF/NT-3 growth factors receptor (Homo sapiens) (Q16620 32-822 limits assumed): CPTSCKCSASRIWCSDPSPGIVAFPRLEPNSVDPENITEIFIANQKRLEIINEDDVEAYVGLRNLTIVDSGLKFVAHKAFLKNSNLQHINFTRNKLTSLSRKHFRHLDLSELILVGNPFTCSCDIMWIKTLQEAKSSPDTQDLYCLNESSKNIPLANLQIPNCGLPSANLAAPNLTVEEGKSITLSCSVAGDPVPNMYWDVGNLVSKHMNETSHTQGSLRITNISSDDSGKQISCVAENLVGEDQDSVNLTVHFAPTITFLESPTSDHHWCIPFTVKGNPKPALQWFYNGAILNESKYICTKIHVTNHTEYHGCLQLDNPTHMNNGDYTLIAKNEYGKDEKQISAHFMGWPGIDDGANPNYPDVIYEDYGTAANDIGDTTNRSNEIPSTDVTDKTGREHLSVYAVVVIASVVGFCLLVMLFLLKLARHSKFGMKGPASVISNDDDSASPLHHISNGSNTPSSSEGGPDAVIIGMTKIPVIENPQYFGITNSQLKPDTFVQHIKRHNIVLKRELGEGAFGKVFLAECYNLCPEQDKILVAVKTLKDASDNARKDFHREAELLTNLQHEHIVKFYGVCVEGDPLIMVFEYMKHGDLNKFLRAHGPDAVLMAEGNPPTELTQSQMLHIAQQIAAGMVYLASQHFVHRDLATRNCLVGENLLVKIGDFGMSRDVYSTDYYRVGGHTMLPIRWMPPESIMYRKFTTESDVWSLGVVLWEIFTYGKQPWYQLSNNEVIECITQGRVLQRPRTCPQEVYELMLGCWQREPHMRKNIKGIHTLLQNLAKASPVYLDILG
Sequence of SRSF protein kinase 1 (Homo sapiens) (Q96SB4 whole entry): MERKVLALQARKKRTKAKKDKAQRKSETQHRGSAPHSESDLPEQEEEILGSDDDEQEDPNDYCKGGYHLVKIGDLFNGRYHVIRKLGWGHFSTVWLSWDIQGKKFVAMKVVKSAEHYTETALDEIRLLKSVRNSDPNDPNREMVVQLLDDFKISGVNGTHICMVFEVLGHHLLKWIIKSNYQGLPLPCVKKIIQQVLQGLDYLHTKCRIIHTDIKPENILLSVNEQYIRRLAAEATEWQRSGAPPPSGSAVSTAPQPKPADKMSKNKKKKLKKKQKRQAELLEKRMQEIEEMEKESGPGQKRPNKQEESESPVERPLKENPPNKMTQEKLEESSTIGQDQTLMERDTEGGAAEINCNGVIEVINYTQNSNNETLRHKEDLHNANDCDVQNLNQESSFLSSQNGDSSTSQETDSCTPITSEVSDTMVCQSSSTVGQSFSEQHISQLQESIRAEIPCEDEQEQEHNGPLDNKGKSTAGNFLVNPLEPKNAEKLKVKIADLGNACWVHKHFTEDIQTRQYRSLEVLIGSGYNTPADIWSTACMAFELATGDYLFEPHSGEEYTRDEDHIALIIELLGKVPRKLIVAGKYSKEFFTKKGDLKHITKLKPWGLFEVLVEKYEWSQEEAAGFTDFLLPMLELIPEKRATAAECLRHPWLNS
Sequence of Cyclin-dependent kinase 5/CDK5 activator 1 (Homo sapiens) (Q00535 whole entry): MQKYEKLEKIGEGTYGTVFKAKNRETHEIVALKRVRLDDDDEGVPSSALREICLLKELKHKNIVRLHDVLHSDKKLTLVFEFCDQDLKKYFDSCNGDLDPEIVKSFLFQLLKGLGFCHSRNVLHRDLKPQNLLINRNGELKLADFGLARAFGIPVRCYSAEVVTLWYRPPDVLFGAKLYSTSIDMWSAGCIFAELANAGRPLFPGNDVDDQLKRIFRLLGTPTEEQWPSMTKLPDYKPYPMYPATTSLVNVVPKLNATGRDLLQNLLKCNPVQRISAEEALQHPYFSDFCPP
Sequence of Cyclin-dependent kinase 5/CDK5 activator 1 (Homo sapiens) (Q15078 99-307 partner limits assumed): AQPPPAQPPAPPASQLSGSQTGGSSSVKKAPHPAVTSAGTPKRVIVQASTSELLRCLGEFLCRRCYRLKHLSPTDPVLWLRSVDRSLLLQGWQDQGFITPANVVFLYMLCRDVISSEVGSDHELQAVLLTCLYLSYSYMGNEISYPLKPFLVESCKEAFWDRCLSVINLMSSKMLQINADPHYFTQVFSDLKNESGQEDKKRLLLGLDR
Sequence of Homeodomain-interacting protein kinase 1 (Homo sapiens) (Q86Z02 whole entry, looked up): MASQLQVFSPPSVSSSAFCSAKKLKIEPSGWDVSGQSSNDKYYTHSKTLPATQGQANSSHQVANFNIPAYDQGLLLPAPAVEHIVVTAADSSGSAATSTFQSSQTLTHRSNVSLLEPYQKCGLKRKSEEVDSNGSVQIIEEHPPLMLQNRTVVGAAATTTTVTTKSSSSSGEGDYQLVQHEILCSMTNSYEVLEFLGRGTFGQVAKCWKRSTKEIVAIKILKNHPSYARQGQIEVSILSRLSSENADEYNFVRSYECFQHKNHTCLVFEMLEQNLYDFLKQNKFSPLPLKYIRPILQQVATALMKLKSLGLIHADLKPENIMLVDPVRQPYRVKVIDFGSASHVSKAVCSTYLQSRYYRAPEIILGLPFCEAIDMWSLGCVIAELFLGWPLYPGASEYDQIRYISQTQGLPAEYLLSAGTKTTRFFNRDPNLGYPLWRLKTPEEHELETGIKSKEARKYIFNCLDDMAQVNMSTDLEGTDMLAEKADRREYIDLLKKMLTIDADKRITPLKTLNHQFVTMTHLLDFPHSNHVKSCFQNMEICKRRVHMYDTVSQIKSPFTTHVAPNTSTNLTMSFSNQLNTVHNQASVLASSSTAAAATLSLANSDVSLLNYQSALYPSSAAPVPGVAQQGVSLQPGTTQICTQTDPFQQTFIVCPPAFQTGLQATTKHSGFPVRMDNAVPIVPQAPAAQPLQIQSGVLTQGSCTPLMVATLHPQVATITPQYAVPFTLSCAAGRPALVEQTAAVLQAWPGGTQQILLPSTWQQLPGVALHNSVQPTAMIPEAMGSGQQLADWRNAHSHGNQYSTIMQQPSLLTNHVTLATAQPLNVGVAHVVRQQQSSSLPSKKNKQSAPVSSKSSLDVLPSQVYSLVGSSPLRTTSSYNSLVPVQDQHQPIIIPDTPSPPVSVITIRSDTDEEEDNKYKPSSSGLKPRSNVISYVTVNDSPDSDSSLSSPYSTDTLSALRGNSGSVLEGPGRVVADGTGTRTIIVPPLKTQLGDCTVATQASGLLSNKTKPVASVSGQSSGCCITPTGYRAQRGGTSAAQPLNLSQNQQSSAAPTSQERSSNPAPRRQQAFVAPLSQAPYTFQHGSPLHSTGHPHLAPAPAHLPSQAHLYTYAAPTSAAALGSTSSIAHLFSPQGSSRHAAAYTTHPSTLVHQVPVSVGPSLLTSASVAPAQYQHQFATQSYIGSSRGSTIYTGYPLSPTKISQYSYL
Sequence of Serine/threonine-protein kinase pim-1 (Homo sapiens) (P11309 whole entry, looked up): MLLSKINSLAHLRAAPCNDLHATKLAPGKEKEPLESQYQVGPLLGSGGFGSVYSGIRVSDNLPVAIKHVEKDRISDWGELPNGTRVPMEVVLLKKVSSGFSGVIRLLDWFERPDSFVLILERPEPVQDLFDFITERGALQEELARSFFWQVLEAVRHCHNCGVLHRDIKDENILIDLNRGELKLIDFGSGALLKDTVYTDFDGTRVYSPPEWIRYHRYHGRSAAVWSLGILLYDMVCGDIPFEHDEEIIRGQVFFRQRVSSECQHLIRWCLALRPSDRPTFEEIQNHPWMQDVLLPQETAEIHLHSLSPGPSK
Sequence of Casein kinase I isoform delta (Homo sapiens) (P48730 whole entry, looked up, canonical isoform): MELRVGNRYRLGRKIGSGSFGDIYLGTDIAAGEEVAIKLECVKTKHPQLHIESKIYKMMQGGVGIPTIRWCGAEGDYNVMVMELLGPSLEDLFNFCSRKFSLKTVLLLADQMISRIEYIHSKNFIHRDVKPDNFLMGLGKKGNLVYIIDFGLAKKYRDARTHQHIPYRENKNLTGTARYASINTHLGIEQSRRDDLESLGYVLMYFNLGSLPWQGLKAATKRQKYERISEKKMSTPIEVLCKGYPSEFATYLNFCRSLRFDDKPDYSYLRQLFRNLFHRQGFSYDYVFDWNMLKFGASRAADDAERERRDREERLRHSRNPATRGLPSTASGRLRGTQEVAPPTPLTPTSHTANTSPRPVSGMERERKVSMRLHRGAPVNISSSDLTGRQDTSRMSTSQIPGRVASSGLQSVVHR

In the case of `c1cncc(-c2cc(-c3cncs3)cs2)c1`, the half-life at 0.5 µM in data set [1] stood at 0.45 h.
On to `Nc1ccc(-c2cc(-c3cccnc3)cs2)cn1`, for which the IC50 in data set [2] worked out at 251 nM.
The compound `COc1ccc2c(c1)[nH]c1c(C)nccc12` [HARMINE] gave a 50% inhibitory concentration (IC50) in the data set on HeLa [3] of 8000 nM.
Consider `O=C(Cc1ccccc1)Nc1cncc(-c2cc(-c3cccnc3)cs2)c1`, for which the IC50 in data set [2] came to 326 nM.
Turning to `O=C(Cc1ccc(F)cc1)Nc1cncc(-c2cc(-c3cccnc3)cs2)c1`, the inhibition was 19% in data set [4]; 2% in data set [5]; 0% in data set [9]; 4% in [11]; 8% in [15]; 95% in data set [18]. The inhibition in data set [19] is 10%; in data set [20] it was 87%; in data set [22], 9.8%; in data set [23] it was 0%; in data set [24], 60%. For the same compound, the IC50 in data set [6] was determined as 79 nM; in [8], 14.3 nM; in data set [2] it was 383 nM; in data set [16] it was 14.3 nM; in data set [21], 36 nM. The inhibition at 2 µM in [7] and in [14] was 40% throughout. Further, in data set [10], the half-life at 0.3 µM amounted to 1.97 h. Also, the viability at 1 µM in the data set on HeLa [12] is 99%. Besides, the viability at 3 µM with HeLa [13] is 97%. Also, the viability at 10 µM in the data set with HeLa [17] came to 88%.
Turning to `Nc1cncc(-c2csc(-c3cccnc3)c2)c1`, the IC50 in data set [2] was found to be 130 nM.
On to `Oc1ccc(-c2nc3ccc4[nH]ncc4c3c3c2CCCC3)c(F)c1`, for which, in the data set on HeLa [25], the IC50 is 4800 nM.
In the case of `Nc1cncc(-c2cc(-c3cccnc3)cs2)c1`, the IC50 in [2] came to 154 nM.
Consider `C[C@]12CC[C@H]3[C@@H](CCC4=CC(=O)CC[C@@]43C)[C@@H]1CC[C@@H]2O` [TESTOSTERONE], for which the half-life at 0.3 µM in [10] came to 0.142 h.
On to `CN[C@@H]1C[C@H]2O[C@@](C)([C@@H]1OC)n1c3ccccc3c3c4c(c5c6ccccc6n2c5c31)C(=O)NC4` [STAUROSPORINE], for which the viability at 1 µM in the data set on HeLa [12] came to 33%.
Consider `O=C(Nc1cncc(-c2cc(-c3cccnc3)cs2)c1)c1c(F)cc(F)cc1F`, for which, in data set [2], the IC50 amounted to 298 nM. Besides, in data set [10], the half-life at 0.3 µM worked out at 2.05 h.

The half-life is the time in which the quantity being followed falls by half. As a reminder, the IC50 is the point on the concentration scale where inhibition reaches its midpoint. For orientation: inhibition means how much of the control response was suppressed.
